In article PMC4411251 (The Journal of General Physiology, 2015):
“Also recorded” adds a separate entry of the source.

Columns and labels:
TRPV1-WT [1] = molecular target: T1, TRPV1-WT (Rattus norvegicus, UniProt O35433); format: cell-based; details: Hill fit of dose–response, native lipids
TRPV1-R721A [2] = molecular target: T2, TRPV1-R721A (Rattus norvegicus, UniProt O35433, R721A); format: cell-based; details: Hill fit of dose–response, native lipids
TRPV1-R721A [3] = molecular target: T2, TRPV1-R721A; format: cell-based; details: for Hill slope nH, phosphoinositide activation of TRPV1-R721A: Hill fit of dose–response, 1 µM capsaicin
Summary of the method: (§1)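 Rat TRPV1 (WT or R721A) transiently expressed in F-11 cells and used 12–48 h post-transfection. […] Bath was 130 mM NaCl, 10 mM HEPES, 0.2 mM EDTA, pH 7.4, with steps from 0 mV to ±100 mV. Vehicle-subtracted currents were Hill-fitted per patch, normalized to Imax, and pooled (mean, SEM).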

TRPV1-WT [4] = molecular target: T1, TRPV1-WT; format: cell-based; details: Hill fit of dose–response, 1 µM capsaicin
Summary of the method: as §1

TRPV1 = details: ref Collins and Gordon, 2013; cited from earlier work
[5] = R721A mutation compared with WT

T1 sequence (O35433 whole entry): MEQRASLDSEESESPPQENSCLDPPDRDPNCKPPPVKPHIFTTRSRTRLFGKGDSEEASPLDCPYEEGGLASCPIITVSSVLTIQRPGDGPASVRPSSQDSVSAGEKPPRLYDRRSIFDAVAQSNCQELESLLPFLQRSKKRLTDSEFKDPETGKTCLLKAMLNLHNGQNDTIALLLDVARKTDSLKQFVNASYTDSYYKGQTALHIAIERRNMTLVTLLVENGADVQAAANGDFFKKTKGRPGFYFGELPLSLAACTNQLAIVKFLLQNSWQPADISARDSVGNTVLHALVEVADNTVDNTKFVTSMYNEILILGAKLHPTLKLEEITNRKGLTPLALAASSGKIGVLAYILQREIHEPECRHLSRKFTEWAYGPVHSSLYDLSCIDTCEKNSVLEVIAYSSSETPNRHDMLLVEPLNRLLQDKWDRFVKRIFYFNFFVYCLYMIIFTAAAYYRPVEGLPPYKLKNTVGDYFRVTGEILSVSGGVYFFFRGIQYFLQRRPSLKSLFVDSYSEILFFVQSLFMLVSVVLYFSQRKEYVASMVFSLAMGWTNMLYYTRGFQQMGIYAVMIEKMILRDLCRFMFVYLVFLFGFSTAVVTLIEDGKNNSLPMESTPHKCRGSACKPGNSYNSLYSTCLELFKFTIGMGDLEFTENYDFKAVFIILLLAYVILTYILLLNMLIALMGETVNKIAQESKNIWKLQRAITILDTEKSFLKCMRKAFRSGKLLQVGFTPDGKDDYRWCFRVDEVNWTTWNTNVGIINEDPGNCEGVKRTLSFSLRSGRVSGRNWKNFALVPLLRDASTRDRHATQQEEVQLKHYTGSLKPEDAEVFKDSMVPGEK
T2 sequence (O35433 whole entry R721A): as the sequence (O35433 whole entry) above, with R721A counted along it

SMILES | Hill slope nH, capsaicin activation of TRPV1-WT (TRPV1-WT [1]) | Hill slope nH, capsaicin activation of TRPV1-R721A (TRPV1-R721A [2]) | Hill slope nH, phosphoinositide activation of TRPV1-R721A (TRPV1-R721A [3]) | decrease in the EC50 for activation produced by the R721A mutation (in words) (TRPV1-R721A [3]; [5]) | decrease in the EC50 value, TRPV1-R721A versus TRPV1-WT (TRPV1-R721A [3]; [5]) | Hill slope nH, phosphoinositide activation of TRPV1-WT (TRPV1-WT [4]) | increase in the EC50 value, TRPV1-R721A versus TRPV1-WT (TRPV1-R721A [3]; [5]) | K1/2 of activating effects on TRPV1 in the plasma membrane (TRPV1)
COc1cc(CNC(=O)CCCC/C=C/C(C)C)ccc1O [capsaicin] | 1 | 1 |  |  |  |  |  | 
CCCCCCCC(=O)OC[C@H](COP(=O)(O)O[C@H]1[C@H](O)[C@@H](O)[C@H](OP(=O)(O)O)[C@@H](O)[C@H]1O)OC(=O)CCCCCCC [diC8-PI(4)P] |  |  | 2 | more than two orders of magnitude; also recorded: over two orders of magnitude | 150 fold | 2 |  | 
CCCCCCCC(=O)OC[C@H](COP(=O)(O)O[C@@H]1[C@H](O)[C@H](O)[C@@H](OP(=O)(O)O)[C@H](OP(=O)(O)O)[C@H]1O)OC(=O)CCCCCCC [diC8-PI(4,5)P2, phosphoinositide 4,5-bisphosphate] |  |  | 2 |  |  | 2 | 1.3 fold | ~0.03 mol %
